# High-throughput results from PubChem BioAssay.
# Hits are enriched below; roughly 1.7% of the tested compounds scored in any of these assays.
# EBNA-1 inhibitor: blocks EBNA-1 binding to DNA | inhibition, % at 14.8 µM | EBNA-1 DNA binding, fluorescence polarization | hit rate 0.34% among 300,000; in the data active means inhibition above about 28%
# UBC13 inh: blocks human UBC13 polyubiquitin chain formation; TR-FRET; hit rate 0.47% among 330,000; inhibition, % at 20 µM; AID 485273; P61088; in the data active means inhibition above about 45%, passing the limit was not always enough; inconclusive means no clear call, values can overlap the other calls
# Target sequence (P61088 whole entry, looked up): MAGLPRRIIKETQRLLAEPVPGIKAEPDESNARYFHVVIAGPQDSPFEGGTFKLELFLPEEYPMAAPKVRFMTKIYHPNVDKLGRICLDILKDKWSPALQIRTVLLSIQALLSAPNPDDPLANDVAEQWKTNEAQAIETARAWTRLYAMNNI
# PREPL inhibitor: inhibitors of human prolyl oligopeptidase-like enzyme PREPL | recombinant PREPL, fluorescence polarization activity-based probe | inhibition, % at 5.96 µM | hit rate 0.68% among 320,000 | AID 2751; in the data active means inhibition above about 43%
# Apaf1 inhib: human Apaf-1 inhibition. O14727. reconstituted apoptosome caspase-3 activity, DEVD-Rh110 fluorescence. inhibition, % at 20 µM. hit rate 0.71% among 330,000; active means inhibition of at least 40% at 20 µM
#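 System: reconstituted apoptosome with Apaf-1, cytochrome c, caspase-9, procaspase-3, dATP; Signal: Rh110 fluorescence intensity; Schedule: 30 min compound preincubation, 50 min activation, room temperature; Reagent: cytochrome c trigger plus (Z-DEVD)2-Rh110 caspase-3 substrate.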
# ZTA counter: ZTA (EBV) inhibition in EBNA-1 counter-screen | P03206 | ZTA-DNA binding, fluorescence polarization | inhibition, % at 11 µM | hit rate 0.15% among 320,000; in the data active means inhibition above about 33%
# Target sequence (P03206 whole entry, looked up): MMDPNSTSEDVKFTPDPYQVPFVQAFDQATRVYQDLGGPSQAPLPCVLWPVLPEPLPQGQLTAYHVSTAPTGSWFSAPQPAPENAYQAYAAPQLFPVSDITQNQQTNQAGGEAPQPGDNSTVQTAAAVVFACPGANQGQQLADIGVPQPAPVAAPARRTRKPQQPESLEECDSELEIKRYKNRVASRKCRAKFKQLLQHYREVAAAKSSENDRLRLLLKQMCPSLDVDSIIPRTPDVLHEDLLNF
# Casp3 counter: inhibits human caspase-3 in UBC13 counter-screen; shares compounds with UBC13 inh; Recombinant caspase-3, Caspase-Glo 3/7 luminescence, 60 min; inhibition, % at 20 µM; hit rate 4% among 1,400; AID 488856;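 active means mean inhibition across replicates above about 26%, limit read from the data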
# UBC13 conf: confirmation of human UBC13 polyubiquitin inhibitors | shares compounds with UBC13 inh | UBC13 polyubiquitination, TR-FRET, biochemical | inhibition, % at 10 µM | hit rate 68% among 1,400; in the data active means inhibition above about 45%; inconclusive means no clear call, values can overlap the other calls
# A number is an active result; – = inactive; ? = inconclusive; · = not tested or not shown.
SMILES,EBNA-1 inhibitor,UBC13 inh,PREPL inhibitor,Apaf1 inhib,ZTA counter,Casp3 counter,UBC13 conf
CC(C)CC(C(=O)NC(C)(C)C)N(Cc1ccccc1Cl)C(=O)c1snc(C(N)=O)c1N (stereo not given),·,71,·,–,·,–,93
CCCC[C@@H](CNC)NC[C@H](NCCCCC1CCCCC1)C(C)C,–,66,–,–,–,–,45
CCOC(=O)C1=C(C)C(c2ccccc2)NC(=S)N1 (stereo not given),–,–,–,–,–,·,·
O=C1c2cccc3cccc(c23)C(=O)N1CCc1ccccc1,–,51,–,–,–,–,?
COc1cc(/C=N/NC(N)=S)ccc1OC(=O)c1ccc(C)cc1,–,–,–,–,–,·,·
S=c1nc[nH]c2c1[nH]c1ccccc12,–,82.3,–,–,–,–,103.1
CCOc1ccc(-c2nc(S(=O)(=O)c3ccccc3)c(NC)o2)cc1,–,47,–,–,–,–,–
CC(=O)c1c(C)nc(-c2ccc3c(c2)OCO3)n1O,–,–,–,–,–,·,·
CCOC(=O)c1cc(-c2ccccc2)nc2c1c(C)nn2-c1ccccn1,–,62,–,–,–,–,–
COc1cc(NC(=O)c2cccnc2)c(OC)cc1NC(=O)c1ccc(Br)cc1,–,–,–,–,–,·,·
COc1ccc(CC2=C(O)c3ccccc3C(=O)C2=O)cc1,–,–,–,–,–,·,·
COc1ccccc1NC(=O)c1c(N=Cc2cccc([N+](=O)[O-])c2)cnn1C,–,77,–,–,–,–,86
CC1CC(C)CN(CCCNC(=O)C2CCN(c3ncnc4c3sc3cccc(F)c34)CC2)C1 (stereo not given),–,48,–,–,–,–,54
OCCCNc1cc(-c2ccnc(Nc3cccc(Cl)c3)n2)ccn1,–,–,–,–,–,·,·
Fc1ccc(Nc2nc(NCc3ccco3)c3ccccc3n2)cc1,–,54,–,–,–,–,74
Cc1ccc2[nH]cc(/C=C/c3cc[n+](C)cc3)c2c1,·,–,·,–,·,·,·
COc1cccc2sc3ccc(C#CC4(O)CCCCC4)cc3c(=O)c12,–,53,–,–,–,91,?
O=C(CCc1nnc2ccc(N3CCCC3)nn12)Nc1ccc(F)c(F)c1,–,50,–,–,–,–,?
CN1CCN(C(=O)C2CCN(c3ncnc4c3nc3n4CCCCC3)CC2)CC1,–,86.0,–,–,–,–,100.7
N#C/C(=C/c1cn(-c2ccccc2)nc1-c1cccc(OCc2ccccc2)c1)C(=O)NCCCn1ccnc1,–,48,–,–,–,–,56
COCCCNC(=O)/C=C1\Sc2ccccc2N(Cc2ccccc2F)C1=O,–,–,–,–,–,·,·
COc1ccc(-c2nn(-c3ccccc3)cc2/C=C/C(=O)OCC(=O)Nc2ccccc2C#N)cc1,–,–,–,–,–,·,·
COc1ccc(C)c2sc(=NC(=O)c3cccc(N4C(=O)CCC4=O)c3)n(C)c12,–,–,–,–,–,·,·
COc1ccc(NC(=O)N2CCCC(C(=O)NCc3ccccc3F)C2)cc1 (stereo not given),–,–,–,–,–,·,·
CCCCOc1ccc(CNn2c(C)nc3ccccc3c2=O)cc1,–,75,–,–,–,–,82
SMILES,EBNA-1 inhibitor,UBC13 inh,PREPL inhibitor,Apaf1 inhib,ZTA counter,Casp3 counter,UBC13 conf
Nc1cccnc1Sc1ccc(Cl)cc1,–,–,–,–,–,·,·
O=C(OCC(=O)N1CCN(C(=O)c2ccco2)CC1)C1=COCCO1,–,–,–,–,–,·,·
CC1(C)CC(=O)C2=C(C1)N(c1ncn[nH]1)C(N)=C(C#N)C2c1ccccc1 (stereo not given),–,–,–,–,–,·,·
CCCCOc1ccc(-c2cnc3ccccc3n2)cc1,–,54,–,–,–,93,?
O=C(NCC1CCN(Cc2cccc(Cl)c2)CC1)C1CCCN(c2ncnc3c2nc2n3CCCCC2)C1 (stereo not given),–,93.4,–,–,–,–,107.4
CN(C)S(=O)(=O)N1CCN(Cc2ccccc2)CC1,–,–,–,–,–,·,·
CC1CCCC(C)N1CCCNC(=O)C1CCCN(c2ncnc3c2nc2n3CCCCC2)C1 (stereo not given),–,55.5,–,–,–,–,87.5
CCN(CC)CCCNc1nc2cc(OC)c(OC)cc2c2nc(-c3ccccc3)nn12,–,55,–,–,–,–,45
COc1ccc(C(CCN2CCCC2)c2c(OC)cc(OC)c3c(-c4ccccc4)cc(=O)oc23)cc1 (stereo not given),–,67,–,–,–,–,–
CCn1c2ccccc2c2nc3ccccc3nc21,–,66.5,–,–,–,47.6,–
Cc1ccc(NC(=O)CNc2cc(S(=O)(=O)N3CCOCC3)ccc2N2CCOCC2)cc1S(=O)(=O)N(C)C,·,–,–,–,·,·,·
O=c1c2cc(N3CCOCC3)ccc2[nH]c(=S)n1Cc1ccccc1Cl,–,45.2,–,–,–,–,?
COc1cc2nc(=S)n3[nH]c(CCn4c(C)nc5ccccc54)nc3c2cc1OC,–,–,–,–,–,·,·
CCn1c(=O)c2cc(C(=O)NCCN(C)C)sc2c2ccccc21,–,46,–,–,–,–,–
O=C(Nc1ccc(N2CCN(c3ncccc3C(F)(F)F)CC2)nc1)c1cccs1,–,–,–,–,–,·,·
Cc1ccc(NCN2C(=O)C3C4C=CC(C4)C3C2=O)cc1 (stereo not given),–,–,–,–,–,·,·
COc1ccc(CNn2c(C)nc3ccccc3c2=O)cc1,–,47,–,–,–,–,49
C[n+]1c(/C=C/c2ccc(O)cc2)ccc2ccccc21,–,–,–,–,–,·,·
CCOc1ccc(Cl)cc1Nc1nc(NCCO)nc(N2CCCC2)n1,–,–,–,–,–,·,·
COc1ccc(C2C(C#N)=C(SC)NC3=C2C(=O)CC(C)(C)C3)cc1 (stereo not given),–,–,–,–,–,·,·
Cc1cc(Nc2ccc(Cl)cc2)nc(NCc2ccccc2)n1,–,72,–,–,–,–,84
Cc1ccccc1CN1[C@@H](Cc2ccccc2)COCCS1(=O)=O,–,–,–,–,–,·,·
CCOc1ccccc1-n1c(SCC(N)=O)nc2ccccc2c1=O,–,–,–,–,–,·,·
CCN(CC)CCNC(=O)c1cc2c(=O)n(CC)c3ccccc3c2s1,–,57,–,–,–,–,62
Oc1c(Cl)cc(Cl)cc1CNn1cnnc1,–,–,–,–,–,·,·
SMILES,EBNA-1 inhibitor,UBC13 inh,PREPL inhibitor,Apaf1 inhib,ZTA counter,Casp3 counter,UBC13 conf
CN1CCC(N(C)C(=O)/C=C/c2cn(-c3ccccc3)nc2-c2cccs2)CC1,–,46,–,–,–,–,–
CCCCCCCNC(=O)C1(CC2CC(c3cccc(Br)c3)=NO2)CCN(C(=O)CCCCCBr)CC1 (stereo not given),–,45,–,–,–,–,–
Cc1cccc(NC(=O)c2sc3ncn(CC(=O)N4CCN(c5ccccn5)CC4)c(=O)c3c2C)c1,–,–,–,–,–,·,·
COc1ccc(-n2c(CNC(=O)c3ccc(S(=O)(=O)N4CCCC4)cc3)n[nH]c2=S)cc1,–,–,–,–,–,·,·
CCCCC(=O)NC(=S)NNC(=O)c1ccc(OC)cc1,–,69,–,–,–,–,–
Oc1ccc(/C=N/N=C(c2ccccc2)c2ccccc2)c(O)c1O,–,·,–,·,–,·,·
CSc1ccccc1NS(=O)(=O)c1cccc2nonc12,–,–,–,–,–,·,·
